Measured values of several laboratories.
Compare with care: the assays were run in different laboratories.
Target: Dual specificity mitogen-activated protein kinase kinase 2 (MAP2K2, Homo sapiens, UniProt P36507)

Structure (SMILES) | assay | setting | quantity | value
Cc1ccc(C(=O)NCc2ccsc2)cc1C#Cc1cn(C(C)C)c2ncnc(N)c12 | enzyme activity, inhibitor | 1 µM | activity vs control | 81%
O=C(CSc1nc2nccnc2c(=O)n1CCc1ccccc1)Nc1nccs1 | enzyme activity, inhibitor | 10 µM | inhibition | -3%
CN(C)C(=O)Cn1cc(-c2nc([C@@](C)(c3ccc(-c4cnc(N)nc4)cc3)C3CC3)no2)cn1 | cell-free assay, competition with immobilised ligand | 1 µM | remaining binding | 86%
Cn1c2c(Cl)c(Cl)ccc2c2cc[nH]c(=O)c21 | thermal stability, DSF | 10 µM | ΔTm | -0.5 °C
O=C(NCc1ncc(C(F)(F)F)cc1Cl)c1ccc2c(c1)C1(CCS(=O)(=O)CC1)[C@@H](C1CC1)N2S(=O)(=O)c1ccc(F)cc1 | cell-free assay, competition with immobilised ligand | 1 µM | remaining binding | 78%
COc1cc(-c2cc(-c3ccc(N4CCNCC4)cc3)cnc2C)cc(OC)c1OC | enzyme activity, inhibitor | 1 µM | inhibition | 8%
CCOc1cc(-c2nncn2C)ccc1Nc1ncc2cc(C)nc(NCC(C)(C)C)c2n1 | enzyme activity, inhibitor, FRET | 1 µM | inhibition | 18%
Nc1ncnc2occ(-c3ccc(NC(=O)Nc4cc(C(F)(F)F)ccc4F)cc3)c12 | cell-free assay, inhibitor | 20 µM | remaining signal | 7.1%
O=C(Nc1cnn(-c2csc(C(=O)NC3COC3)c2)c1)Nc1c(F)cccc1Cl | enzyme activity, inhibitor | 5 µM | remaining activity | 90.6%
FC(F)c1nc2ccccc2n1-c1nc(N2CCOCC2)nc(N2CCOCC2)n1 | enzyme activity, inhibitor | 10 µM | remaining activity | 95%
COc1cc(Nc2cnc(C#N)c(O[C@H](C)CN(C)C)n2)ncc1-c1cnn(C)c1 | enzyme activity, inhibitor, radiometric | 10 µM | remaining activity | 57%
O=C(Nc1cnn(-c2csc(C(=O)NC3COC3)c2)c1)Nc1ccccc1Cl | enzyme activity, inhibitor | 5 µM | remaining activity | 92.2%
Nc1c(C(=O)NCc2ccc(C(=O)NCCCC3CCCCC3)cc2)cnn1-c1ccccc1 | cell-free assay, competition with immobilised ligand | 0.1 µM | remaining binding | 100%
COc1cc2ncnc(Nc3ccc(Oc4ccccc4)c(C)c3C)c2cc1OC | enzyme activity, inhibitor | 1 µM | inhibition | -7%
Cn1c2c(c3ccccc31)C(C#N)C(C)(C)NC2=O (stereo not shown) | thermal stability, DSF | 10 µM | ΔTm | -0.1 °C
N#CC(=C(N)Sc1ccc(N)cc1)c1ccccc1C(F)(F)F | cell-free assay | 0.5 µM | remaining signal | 94.5%

Structure (SMILES) | assay | setting | quantity | value
Nc1cnc(N2CCc3cc(S(=O)(=O)Nc4c(F)cc(Cl)cc4F)cc(N4CCCC4=O)c32)nc1 | cell-free assay, competition with immobilised ligand | 1 µM | remaining binding | 92%
CC(C)(C)c1nc(-c2cccc(NS(=O)(=O)c3c(F)cccc3F)c2F)c(-c2ccnc(N)n2)s1 | enzyme activity, inhibitor, radiometric | 1 µM | remaining activity | 91%
C[C@H](NC(=O)c1cnc2n1[C@](C)(Cc1ccc(C#N)cc1)C(=O)N2c1cc(Cl)c(F)c(Cl)c1)C(=O)NC1(c2ccccn2)CC1 | cell-free assay, competition with immobilised ligand | 1 µM | remaining binding | 90%
Oc1cccc(-c2nc(N3CCOCC3)c3oc4ncccc4c3n2)c1 | enzyme activity, inhibitor | 10 µM | remaining activity | 115%
Cn1c2c(c3ccc(Cl)c(Cl)c31)C(C#N)C1(CCCC1)NC2=O (stereo not shown) | thermal stability, DSF | 10 µM | ΔTm | -0.4 °C
CS(=O)(=O)N1CCCC(NC(=O)[C@H](CCC2CCCCC2)NC(=O)c2ccc(CNc3ncnc4c3nnn4-c3ccccc3)cc2)C1 (stereo partly shown) | cell-free assay, competition with immobilised ligand | 0.1 µM | remaining binding | 90%
C#Cc1cccc(Nc2ncnc3cc(OCCOC)c(OCCOC)cc23)c1 | cell-free assay | 0.5 µM | remaining signal | 105%
FC(F)(F)Oc1cccc(-c2cnc3ccc(-c4ccncc4)nn23)c1 | enzyme activity, inhibitor, radiometric | 1 µM | activity vs control | 84%
CCC1(CC)NC(=O)c2c(c3ccc(Cl)c(Cl)c3n2C)C1C#N (stereo not shown) | thermal stability, DSF | 10 µM | ΔTm | -0.4 °C
CS(=O)(=O)N1CCCC(NC(=O)[C@H](CCC2CCCCC2)NC(=O)c2ccc(CNC(=O)c3cnc4ccccn34)cc2)C1 (stereo partly shown) | cell-free assay, competition with immobilised ligand | 0.1 µM | remaining binding | 100%
CN1CC(Oc2cnc(C#N)cc2-c2ccn3nc(NC(=O)C4CC4)cc3c2)C1 | enzyme activity, inhibitor | 1 µM | inhibition | 14%
CN1CCC2(CC1)NC(=O)c1c(c3ccc(Cl)c(Cl)c3n1C)C2C#N (racemic) | thermal stability, DSF | 10 µM | ΔTm | -0.3 °C
O=C1Nc2ccc(Cl)cc2C1=Cc1cc(Cl)c(O)c(Cl)c1 | cell-free assay | 0.5 µM | remaining signal | 82%
CCCOc1ccc([C@H]2[C@H](C(=O)O)[C@@H](c3ccc4c(c3)OCO4)CN2CC(=O)Nc2c(CC)cccc2CC)cc1 | cell-free assay, competition with immobilised ligand | 1 µM | remaining binding | 62%
CCN1CCC2(CC1)NC(=O)c1c(c3ccc(Cl)c(Cl)c3n1C)C2C#N (racemic) | thermal stability, DSF | 10 µM | ΔTm | -0.1 °C
